Experiment [1] addresses T1, Caspase-1 (Homo sapiens) (UniProt P29466).
T1 sequence (whole entry): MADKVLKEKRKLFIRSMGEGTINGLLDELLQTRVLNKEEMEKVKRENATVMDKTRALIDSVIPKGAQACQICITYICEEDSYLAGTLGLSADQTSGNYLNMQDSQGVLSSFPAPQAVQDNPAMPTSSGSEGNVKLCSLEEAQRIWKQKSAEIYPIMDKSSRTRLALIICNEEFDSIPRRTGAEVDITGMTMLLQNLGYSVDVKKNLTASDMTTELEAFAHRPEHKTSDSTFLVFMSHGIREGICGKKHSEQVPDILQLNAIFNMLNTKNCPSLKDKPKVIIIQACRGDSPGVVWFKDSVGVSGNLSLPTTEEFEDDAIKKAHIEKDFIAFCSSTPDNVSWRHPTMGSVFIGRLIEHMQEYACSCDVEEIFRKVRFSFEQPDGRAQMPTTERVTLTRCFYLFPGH
In words: Second order rate constant of inactivation for compound was measured against Interleukin-1-beta converting enzyme partially purified from THP-1 cells. An outline of the steps: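 ICE was partially purified from THP-1 cells by DEAE-Sephacel and Sephadex G-75 steps. Fluorescence progress curves were recorded at 37 °C over 30 min, and the nonlinear curves were analysed by the Tian–Tsou method. Standard error was <10%.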

Experiment [2] deals with T1, Caspase-1 (Homo sapiens). In words: The binding affinity of compound was measured against Interleukin-1-beta converting enzyme in monocytic cells. Format: cell-based. A digest of the protocol:
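ICE was partially purified from THP-1 cells by DEAE-Sephacel and Sephadex G-75 steps. The assay buffer was 10 mM HEPES pH 7.5 with 25% glycerol and 1 mM DTT, and the substrate was 10 μM Suc-Tyr-Val-Ala-Asp-AMC. Fluorescence progress curves were recorded at 37 °C over 30 min, and the nonlinear curves were analysed by the Tian–Tsou method. Standard error was <10%.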

`O=C(O)C[C@H](NC(=O)Cn1c(-c2ccc(F)cc2)ncc(NC(=O)c2ccco2)c1=O)C(=O)COC(=O)c1c(Cl)cccc1Cl` showed a k obs / 1 in experiment [1] of 46000 M⁻¹ s⁻¹.

For the molecule `O=C(O)C[C@H](NC(=O)Cn1c(-c2ccc(F)cc2)ncc(NC(=O)NCc2ccccc2)c1=O)C(=O)COC(=O)c1c(Cl)cccc1Cl`, the k obs / 1 in experiment [1] is 148000 M⁻¹ s⁻¹.

In turn, `O=C(O)C[C@H](NC(=O)Cn1c(-c2ccc(F)cc2)ncc(NC(=O)OCc2ccccc2)c1=O)C(=O)COP(=O)(c1ccccc1)c1ccccc1` came in with a k obs / 1 in experiment [2] of 145000 M⁻¹ s⁻¹.

`O=C(O)C[C@H](NC(=O)Cn1c(-c2ccc(F)cc2)ncc(NC(=O)OCc2ccccc2)c1=O)C(=O)COc1cc(C(F)(F)F)nn1-c1ccccc1` had a k obs / 1 in experiment [2] of 157000 M⁻¹ s⁻¹.

In experiment [1], `O=C(O)C[C@H](NC(=O)Cn1c(-c2ccc(F)cc2)ncc(NS(=O)(=O)c2ccccc2)c1=O)C(=O)COC(=O)c1c(Cl)cccc1Cl` had a k obs / 1 of 90000 M⁻¹ s⁻¹.

In experiment [1], `CC(C)[C@H](NC(=O)OCc1ccccc1)C(=O)N[C@@H](C)C(=O)N[C@@H](CC(=O)O)C(=O)COC(=O)c1c(Cl)cccc1Cl` yielded a k obs / 1 of 432000 M⁻¹ s⁻¹.

The molecule `Nc1cnc(-c2ccc(F)cc2)n(CC(=O)N[C@@H](CC(=O)O)C(=O)COC(=O)c2c(Cl)cccc2Cl)c1=O` came in with a k obs / 1 in experiment [1] of 36000 M⁻¹ s⁻¹.

In turn, `O=C(O)C[C@H](NC(=O)Cn1c(-c2cccnc2)ncc(NC(=O)OCc2ccccc2)c1=O)C(=O)COc1cc(C(F)(F)F)nn1-c1ccccc1` yielded a k obs / 1 in experiment [1] of 145000 M⁻¹ s⁻¹.

As to `O=C(O)C[C@H](NC(=O)Cn1c(-c2ccc(F)cc2)ncc(NC(=O)OCc2ccccc2)c1=O)C(=O)COC(=O)c1c(Cl)cccc1Cl`, the k obs / 1 in experiment [1] came out at 268000 M⁻¹ s⁻¹.

Molecule `CN(C)CCCCCC(=O)Nc1cnc(-c2ccc(F)cc2)n(CC(=O)N[C@@H](CC(=O)O)C(=O)COC(=O)c2c(Cl)cccc2Cl)c1=O` yielded a k obs / 1 in experiment [1] of 90000 M⁻¹ s⁻¹.

For the molecule `Cc1ncc(NC(=O)OCc2ccccc2)c(=O)n1CC(=O)N[C@@H](CC(=O)O)C(=O)COc1cc(C(F)(F)F)nn1-c1ccccc1`, in experiment [1], the k obs / 1 is 95000 M⁻¹ s⁻¹.
